We go through 1 compound from ChEMBL document CHEMBL4393678, “Novel Tetrahydroquinazolinamines as Selective Histamine 3 Receptor Antagonists for the Treatment of Obesity” (J Med Chem, 2019).

Structures are written as SMILES. pIC50: −log10 of the molar value. Active and inactive are the calls of the source. The calls are words filed in the database; no cut-off is given here.

In data set [1] the test system is Mus musculus. The experiment in a line: Anti-obesity activity in 16 hrs fasted db/db-induced obese C57BL/6J mouse model assessed as change in blood HDL level at 20 mg/kg, po measured after 6 weeks. Format: functional, organism-based.
The target of data set [2] is T1, G-protein coupled bile acid receptor 1 (Homo sapiens) (UniProt Q8TDU6).
T1 sequence (whole entry): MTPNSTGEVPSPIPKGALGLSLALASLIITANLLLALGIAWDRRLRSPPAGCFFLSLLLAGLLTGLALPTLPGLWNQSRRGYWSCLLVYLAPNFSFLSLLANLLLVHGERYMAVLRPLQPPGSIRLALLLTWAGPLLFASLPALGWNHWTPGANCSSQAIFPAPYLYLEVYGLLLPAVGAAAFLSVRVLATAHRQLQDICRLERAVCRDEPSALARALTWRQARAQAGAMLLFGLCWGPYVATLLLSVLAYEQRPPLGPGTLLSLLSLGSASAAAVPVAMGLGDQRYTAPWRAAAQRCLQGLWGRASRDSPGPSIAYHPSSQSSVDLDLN
Kind of data set: Agonist activity at Gs-coupled GPBAR1 (unknown origin) expressed in HEK293T cells assessed as inhibition of forskolin-stimulated cAMP accumulation preincubated for 10 to 15 followed by forskolin-stimulation by Glo-sensor assay. Format: functional, cell-based.

The nature of data set [3]: Ratio of AUClast in C57BL/6J mouse brain to AUClast in C57BL/6J mouse serum. Format: ADME. An outline of the steps: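 Male C57BL/6J mice (6–8 weeks) were fasted 12–16 h, then given a single oral dose of 20 mg/kg as a 2.5 mg/mL suspension in 1% gum acacia/water (n=5 per time point). Serum and brain (homogenised 1:6 in PBS) were sampled up to 24 h. Parent and demethylated metabolite were measured by LC-MS/MS (range 0.25–200 ng/mL). AUC ran to the last observation.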

For data set [4], the target named is T2, Muscarinic acetylcholine receptor M1 (Homo sapiens) (UniProt P11229).
T2 sequence (whole entry): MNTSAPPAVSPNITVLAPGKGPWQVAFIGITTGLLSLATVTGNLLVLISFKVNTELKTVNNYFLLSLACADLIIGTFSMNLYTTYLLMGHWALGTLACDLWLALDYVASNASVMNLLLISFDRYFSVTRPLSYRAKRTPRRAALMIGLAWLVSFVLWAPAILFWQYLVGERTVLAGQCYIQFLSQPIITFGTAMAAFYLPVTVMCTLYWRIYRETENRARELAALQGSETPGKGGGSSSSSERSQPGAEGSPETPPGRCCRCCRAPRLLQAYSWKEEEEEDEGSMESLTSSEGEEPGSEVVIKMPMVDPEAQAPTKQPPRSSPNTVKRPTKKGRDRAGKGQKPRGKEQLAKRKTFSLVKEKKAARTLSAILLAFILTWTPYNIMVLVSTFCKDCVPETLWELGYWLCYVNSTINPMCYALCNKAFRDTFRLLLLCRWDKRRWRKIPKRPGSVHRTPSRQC
Kind of data set: Agonist activity at M1R (unknown origin) expressed in HEK293 cells harboring luc2P/NFAT-RE plasmid at 10 uM after 6 to 8 hrs by luciferase reporter gene assay. Format: cell-based. An outline of the steps: (§1)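 NFAT-RE luciferase assay in HEK293T cells transiently co-transfected with luc2P/NFAT-RE plasmid and receptor plasmid. Cells plated in DMEM and incubated overnight at 37 °C, 5% CO₂. Compounds and reference ligands applied for 6-8 h. Luciferase read after adding Bright-Glo substrate (1 mg/ml final).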

Data set [5] deals with Mus musculus. Kind of data set: Anorexic effect in high fat diet-induced obese C57BL/6J mouse model assessed as reduction in cumulative food intake at 10 mg/kg, po pretreated for 30 mins followed by food addition measured after 4 hrs relative to control. Format: functional. Also noted: scale not given: the % may be the effect or the level left. An outline of the steps: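 Male C57BL/6J mice on high-fat diet, starved 12 h (8 am–8 pm) with water available, housed singly. Oral dose in 5% gum acacia in normal saline, vehicle group alongside. Food given 30 min after dosing, and cumulative intake measured over the 4 h night phase (9 pm–1 am). One-way ANOVA with Newman-Keuls test.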

The next data set concerns the target Histamine H3 receptor (Homo sapiens, UniProt Q9Y5N1). The experiment in a line: Antagonist activity at recombinant human Gi-coupled H3 receptor expressed in HEK293T cells assessed as reduction in histamine-induced inhibition of forskolin-stimulated cAMP accumulation preincubated for 10 to 15 followed by histamine addition for 10 mins and subsequent forskolin-stimulation by Glo-sensor assay. Format: functional, cell-based.

Data set [6] can be described thus: AUClast in C57BL/6J mouse serum at 20 mg/kg, po by LC-MS/MS analysis. Also noted: dose 20 mg/kg, route oral, time 0 - last. Format: ADME, organism-based. An outline of the steps:
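Male C57BL/6J mice, 6-8 weeks, 20 ± 5 g, fasted overnight (12-16 h), n = 5 per time point. Single 20 mg/kg oral dose given by feeding needle as a 2.5 mg/mL suspension in 1% w/v gum acacia and water. Serum and brain (homogenized 1:6 w/v in PBS) sampled up to 24 h. Liquid-liquid extraction, then LC-MS/MS in positive MRM mode with phenacetin as internal standard. Linear range 0.25-200 ng/mL. Non-compartmental and compartmental analysis.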

The target of data set [7] is T3, 5-hydroxytryptamine receptor 2C (Homo sapiens) (UniProt P28335).
T3 sequence (whole entry): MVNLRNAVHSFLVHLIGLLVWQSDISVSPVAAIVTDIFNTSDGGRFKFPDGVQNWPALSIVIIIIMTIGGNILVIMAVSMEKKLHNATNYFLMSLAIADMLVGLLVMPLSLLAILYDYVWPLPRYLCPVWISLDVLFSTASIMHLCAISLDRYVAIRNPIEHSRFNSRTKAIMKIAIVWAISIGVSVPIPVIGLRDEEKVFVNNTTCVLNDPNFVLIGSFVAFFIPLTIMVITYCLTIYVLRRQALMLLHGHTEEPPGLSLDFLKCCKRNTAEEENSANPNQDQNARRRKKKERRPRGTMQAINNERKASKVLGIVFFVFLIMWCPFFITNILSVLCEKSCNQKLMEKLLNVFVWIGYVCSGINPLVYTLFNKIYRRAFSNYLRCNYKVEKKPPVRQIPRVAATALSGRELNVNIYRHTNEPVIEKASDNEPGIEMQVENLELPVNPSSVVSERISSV
Kind of data set: Agonist activity at 5HT2CR (unknown origin) expressed in HEK293 cells harboring luc2P/NFAT-RE plasmid at 10 uM after 6 to 8 hrs by luciferase reporter gene assay. Format: cell-based. An outline of the steps:
as §1

In data set [8] the test system is Mus musculus. Kind of data set: Anti-obesity activity in high fat diet-induced obese C57BL/6J mouse model assessed as reduction in body weight at 10 mg/kg, po measured up to 39 days. Format: functional, organism-based.
Data set [9] is described as follows: Fraction unbound in C57BL/6J mouse brain by equilibrium dialysis method. Format: ADME, tissue-based. In short, it runs like this: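 Plasma protein binding and unbound fraction in mouse brain tissue homogenate measured by equilibrium dialysis.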
Data set [10] concerns the target T2, Muscarinic acetylcholine receptor M1 (Homo sapiens). The experiment in a line: Antagonist activity at M1R (unknown origin) expressed in HEK293 cells harboring luc2P/NFAT-RE plasmid at 10 uM after 6 to 8 hrs by luciferase reporter gene assay. Format: cell-based. An outline of the steps: as §1
Data set [11] deals with D(3) dopamine receptor (Homo sapiens) (UniProt P35462). The experiment in a line: Antagonist activity at D3 receptor (unknown origin).
Chain of D(3) dopamine receptor (Homo sapiens) (P35462 whole entry): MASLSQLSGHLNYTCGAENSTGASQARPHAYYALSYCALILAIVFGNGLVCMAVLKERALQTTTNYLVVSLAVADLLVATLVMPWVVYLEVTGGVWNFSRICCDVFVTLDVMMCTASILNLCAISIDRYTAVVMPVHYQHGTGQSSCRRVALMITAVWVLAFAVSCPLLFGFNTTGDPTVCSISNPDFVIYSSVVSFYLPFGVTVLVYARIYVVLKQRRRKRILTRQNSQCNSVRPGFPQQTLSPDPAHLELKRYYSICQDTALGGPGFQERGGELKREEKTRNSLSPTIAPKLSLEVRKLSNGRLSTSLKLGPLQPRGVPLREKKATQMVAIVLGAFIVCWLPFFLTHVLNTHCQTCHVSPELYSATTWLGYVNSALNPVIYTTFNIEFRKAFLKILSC
Data set [12] concerns Mus musculus. Kind of data set: Anti-obesity activity in 16 hrs fasted db/db-induced obese […] mouse model assessed as reduction in body weight at 20 mg/kg, po measured after 4 weeks. Format: functional, organism-based.

Chain of Histamine H3 receptor (Q9Y5N1 whole entry): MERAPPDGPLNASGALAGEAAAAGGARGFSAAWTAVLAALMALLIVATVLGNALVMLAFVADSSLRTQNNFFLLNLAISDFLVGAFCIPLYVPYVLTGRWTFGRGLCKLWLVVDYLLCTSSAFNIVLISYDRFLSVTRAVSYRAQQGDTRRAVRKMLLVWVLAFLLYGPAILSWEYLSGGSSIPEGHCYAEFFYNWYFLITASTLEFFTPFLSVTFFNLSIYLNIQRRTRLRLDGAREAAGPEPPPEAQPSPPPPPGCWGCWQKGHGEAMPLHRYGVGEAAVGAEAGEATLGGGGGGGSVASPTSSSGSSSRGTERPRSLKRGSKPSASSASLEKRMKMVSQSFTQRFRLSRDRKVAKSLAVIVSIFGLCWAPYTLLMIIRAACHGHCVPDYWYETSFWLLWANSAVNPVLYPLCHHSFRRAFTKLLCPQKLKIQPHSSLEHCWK

`COc1ccc(-c2nc(N)nc3c2CCCC3C)cc1` (racemic): the outcome (with Mus musculus [1]; in [2]; in data set [4]; with Mus musculus [8]) was inactive. Also, the “Ratio AUC” value in data set [3] was 16.2%. In addition, the Activity in the data set on Mus musculus [5] was 26%. The pIC50 at Histamine H3 receptor is 7.40. In data set [6], this compound showed an AUC(0-t) of 1920 ng·h/mL. Moreover, the inhibition result in data set [7], in [10] and in data set [11] was “inactive” in each case. Besides, the fraction unbound in data set [9] was determined as 0.284. Also, the outcome in the data set with Mus musculus [12] was Active.
